We go through six compounds from ChEMBL document CHEMBL1649385, “Synthesis and in vitro anti-tumor activity of new oxadiazole thioglycosides” (Eur J Med Chem, 2011).

Usually IC50 stands for the concentration that inhibits the measured activity by half. For orientation: LD50 means the dose at which mortality reaches 50%.

Molecules are shown by their SMILES. Values after ≈ are worked out from the molar mass of the structure shown.

One series concerns HepG2. In words: Cytotoxicity against human HepG2 cells after 48 hrs by SRB assay. The format is functional, cell-based. Conditions: HepG2, 48 h. In outline:
(§1)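 SRB assay: cells seeded at 10⁴ cells/well and left 24 h to attach, then exposed to four concentrations of compound for 48 h at 37 °C, 5% CO₂. Cells fixed, washed and stained with sulforhodamine B; excess dye removed with acetic acid, bound dye taken up in Tris-EDTA and read on an ELISA reader. IC50 from surviving fraction versus concentration curves, relative to saline control.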
On the technique in general: Sulforhodamine B stains cellular protein and so reports cell mass.

The test system of a further series is MCF7. In words: Cytotoxicity against human MCF7 cells after 48 hrs by SRB assay. The format is functional, cell-based. The conditions noted are these: MCF7, 48 h. The gist of the method: as §1
A short description of series [1]: Acute toxicity in po dosed albino Wistar rat assessed as mortality after 24 hrs. Format: organism-based. The conditions noted are these: in vivo. The gist of the method: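 Male Wistar albino rats (110–115 g) were acclimated for 7 days with pellet diet and water ad libitum. Compound in DMSO was given as a single oral gavage of 500 mg/kg body weight at a fixed 0.5 mL/rat, with eight rats per group. Controls received 0.5 mL DMSO. Mortality was recorded after 24 h.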

The nature of series [2]: Acute toxicity in albino Wistar rat assessed as mortality at 50 mg/kg, po after 24 hrs. Format: organism-based. Set-up: dose 50 mg/kg, route oral. Conditions: in vivo, read-out: Activity.

`CC(=O)OC[C@@H]1O[C@H](Sc2nnc(C)c(=O)n2/N=C\c2cn(-c3ccccc3)nc2CC(C)C)[C@@H](OC(C)=O)[C@H](OC(C)=O)[C@H]1OC(C)=O`: the half-inhibitory concentration (IC50) turned out to be 9.1 µg/mL (≈ 13 µM) in the series on HepG2 and 20.2 µg/mL (≈ 29 µM) with MCF7.

For the compound `CC(=O)OC[C@H]1O[C@@H](Sc2nnc(-c3cn(-c4ccccc4)nc3CC(C)C)o2)[C@H](OC(C)=O)[C@@H](OC(C)=O)[C@@H]1OC(C)=O`, the IC50 in the series on HepG2 turned out to be 13.9 µg/mL (≈ 22 µM); with MCF7, 7.1 µg/mL (≈ 11.3 µM). Further, in series [1], the 50% lethal dose (LD50) at 24 h was more than 500 mg/kg. The mortality at 24 h in series [2] worked out at 25%.

Consider `CC/C(=C(\c1ccccc1)c1ccc(OCCN(C)C)cc1)c1ccccc1` [TAMOXIFEN], for which half-maximal inhibition in the series on MCF7 (IC50) was put at 8.31 µg/mL (≈ 22.4 µM).

As to `O=c1[nH]cc(F)c(=O)[nH]1` [FLUOROURACIL], the 50% inhibitory concentration (IC50) in the series with HepG2 worked out at 25 µg/mL (≈ 192 µM).

On to `CC(C)Cc1nn(-c2ccccc2)cc1-c1nnc(S)o1`, for which the IC50 came out at 43.6 µg/mL (≈ 145 µM) in the series on HepG2 and 17.9 µg/mL (≈ 59.6 µM) in the series with MCF7. Further, the LD50 at 24 h in series [1] was more than 500 mg/kg.

Consider `CSCSc1nnc(-c2cn(-c3ccccc3)nc2CC(C)C)o1`, for which the IC50 came out at 4.62 µg/mL (≈ 12.8 µM) in the series with HepG2 and 2.67 µg/mL (≈ 7.41 µM) in the series on MCF7. For the same compound, the LD50 at 24 h in series [1] is more than 500 mg/kg. Also, in series [2], the mortality at 24 h was 25%.
